Activity calls are given as the source filed them. No cut-off for these calls is given here.
How the values were obtained:
NALM-6 [1] = experiment: Cytostatic activity against human NALM6 cells at 2 umol/L measured after 4 to 5 days using Burker counting chamber; assay type: functional, cell-based
How it was run: (§1)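 Cells were seeded at 2.5 × 10^5 cells/mL in DMSO-containing medium, with or without 2 μmol/L compound. Cells were counted daily in a Bürker chamber. PDL was calculated as log(Nf/N0)/log 2 over 6 days. Values are mean ± SD of three experiments, compared with DMSO controls.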

REH [2] = experiment: Cytostatic activity against human REH cells at 2 umol/L measured after 2 to 3 days using Burker counting chamber; assay type: functional, cell-based; how it was run: as §1
Jurkat [3] = experiment: Cytostatic activity against human Jurkat cells at 2 umol/L measured after 2 to 3 days using Burker counting chamber; assay type: functional, cell-based; how it was run: as §1
[4] = Cytotoxicity against human NALM6 cells assessed as reduction in viable cells measured after 24 hrs by Hoechst-33258 staining-based FACS analysis; assay type: functional, cell-based; conditions: NALM-6, 24 h
How it was run: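 Leukemic lines kept in RPMI1640 with 10% FBS, penicillin/streptomycin, 37 °C, 5% CO2. Seeded at 2 × 10^5 cells/mL and exposed 24 h to a range of compound concentrations (DMSO stock); medium and DMSO negative controls. Live fraction taken from Hoechst 33258-negative singlets by flow cytometry. EC50 from five-parameter nonlinear regression.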

NALM-6 [5] = experiment: Cytostatic activity against human NALM6 cells assessed as population doubling level at 2 umol/L after 6 days using Burker counting chamber (reference value: 3.44); assay type: functional; how it was run: as §1
NALM-6 [6] = experiment: Cytostatic activity against eFluor670-labelled human NALM6 cells assessed as live cells at 2 umol/L measured immediately after compound addition by Hoechst-33258 staining-based FACS analysis (reference value: 95.8%); assay type: functional
NALM-6 [7] = experiment: Cytostatic activity against eFluor670-labelled human NALM6 cells assessed as live cells at 2 umol/L measured on day 1 by Hoechst-33258 staining-based FACS analysis (reference value: 95.5%); assay type: functional
NALM-6 [8] = experiment: Cytostatic activity against eFluor670-labelled human NALM6 cells assessed as live cells at 2 umol/L measured on day 2 by Hoechst-33258 staining-based FACS analysis (reference value: 97.7%); assay type: functional
NALM-6 [9] = experiment: Cytostatic activity against eFluor670-labelled human NALM6 cells assessed as live cells at 2 umol/L measured on day 4 by Hoechst-33258 staining-based FACS analysis (reference value: 98.6%); assay type: functional
NALM-6 [10] = experiment: Cytostatic activity against eFluor670-labelled human NALM6 cells assessed as live cells at 2 umol/L measured on day 5 by Hoechst-33258 staining-based FACS analysis (reference value: 98.6%); assay type: functional
REH [11] = experiment: Cytostatic activity against eFluor670-labelled human REH cells assessed as live cells at 2 umol/L measured on day 1 by Hoechst-33258 staining-based FACS analysis (reference value: 89.8%); assay type: functional
REH [12] = experiment: Cytostatic activity against eFluor670-labelled human REH cells assessed as live cells at 2 umol/L measured on day 2 by Hoechst-33258 staining-based FACS analysis (reference value: 90.8%); assay type: functional
REH [13] = experiment: Cytostatic activity against eFluor670-labelled human REH cells assessed as live cells at 2 umol/L measured on day 4 by Hoechst-33258 staining-based FACS analysis (reference value: 88%); assay type: functional
REH [14] = experiment: Cytostatic activity against eFluor670-labelled human REH cells assessed as live cells at 2 umol/L measured on day 5 by Hoechst-33258 staining-based FACS analysis (reference value: 85.6%); assay type: functional
Jurkat [15] = experiment: Decrease in C-MYC mRNA level in human Jurkat cells at EC50 measured after 24 hrs by RT-qPCR analysis; assay type: functional, cell-based
REH [16] = experiment: Decrease in C-MYC mRNA level in human REH cells at EC50 measured after 24 hrs by RT-qPCR analysis; assay type: functional, cell-based
[17] = target: Myc proto-oncogene protein (Homo sapiens) (UniProt P01106); experiment: Inhibition of C-MYC in human Jurkat cells assessed as decrease in LDHA level at EC50 measured after 24 hrs by RT-qPCR analysis; assay type: cell-based
Chain of Myc proto-oncogene protein (Homo sapiens) (P01106 whole entry): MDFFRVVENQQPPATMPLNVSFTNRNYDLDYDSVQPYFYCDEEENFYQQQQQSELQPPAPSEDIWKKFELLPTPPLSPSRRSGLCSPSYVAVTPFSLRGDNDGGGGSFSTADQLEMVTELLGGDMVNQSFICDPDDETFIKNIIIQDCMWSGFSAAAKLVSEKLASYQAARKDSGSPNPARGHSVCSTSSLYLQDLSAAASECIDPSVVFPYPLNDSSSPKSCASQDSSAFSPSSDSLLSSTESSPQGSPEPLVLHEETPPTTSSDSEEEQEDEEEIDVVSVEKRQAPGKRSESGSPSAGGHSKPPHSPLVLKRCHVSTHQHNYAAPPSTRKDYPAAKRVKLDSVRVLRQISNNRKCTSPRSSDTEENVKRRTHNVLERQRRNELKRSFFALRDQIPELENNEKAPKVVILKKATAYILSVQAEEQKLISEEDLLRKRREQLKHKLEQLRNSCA

[18] = target: Myc proto-oncogene protein (Homo sapiens) (UniProt P01106); experiment: Inhibition of C-MYC in human NALM6 cells assessed as decrease in LDHA level at EC50 measured after 24 hrs by RT-qPCR analysis; assay type: cell-based; conditions: NALM-6
[19] = target: Myc proto-oncogene protein (Homo sapiens) (UniProt P01106); experiment: Inhibition of C-MYC in human REH cells assessed as decrease in LDHA level at EC50 measured after 24 hrs by RT-qPCR analysis; assay type: cell-based
[20] = target: Myc proto-oncogene protein (Homo sapiens) (UniProt P01106); experiment: Inhibition of C-MYC in human Jurkat cells assessed as decrease in PKM2 level at EC50 measured after 24 hrs by RT-qPCR analysis; assay type: cell-based
[21] = target: Myc proto-oncogene protein (Homo sapiens) (UniProt P01106); experiment: Inhibition of C-MYC in human NALM6 cells assessed as decrease in PKM2 level at EC50 measured after 24 hrs by RT-qPCR analysis; assay type: cell-based; conditions: NALM-6
Jurkat [22] = experiment: Inhibition of P70S6K in human Jurkat cells assessed as decrease in C-MYC expression measured after 24 hrs by immunoblot analysis; assay type: cell-based
How it was run: (§2)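 Cells prepared as for RT-qPCR (7.5 × 10^5 cells/mL). Treated either with the line-specific EC50 concentration over a time course, or 24 h with graded concentrations up to that EC50. Cells washed with phosphatase inhibitors and lysed in RIPA; 40 μg protein per lane on SDS-PAGE, then nitrocellulose. Immunoblotted for C-MYC, P70S6K, p-P70S6K (Ser424) and actin.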

NALM-6 [23] = experiment: Inhibition of P70S6K in human NALM6 cells assessed as decrease in C-MYC expression measured after 24 hrs by immunoblot analysis; assay type: cell-based; how it was run: as §2
[24] = Downregulation of P70S6K protein expression in human Jurkat cells up to 20 umol/L measured after 24 hrs by immunoblot analysis; assay type: functional, cell-based; how it was run: as §2
Jurkat [25] = experiment: Inhibition of P70S6K in human Jurkat cells assessed as decrease in phosphorylated P70S6K expression at EC50 by immunoblot analysis; assay type: cell-based; conditions: TDE = time-dependent effect; how it was run: as §2
[26] = Downregulation of P70S6K protein expression in human REH cells at EC50 measured after 24 hrs by immunoblot analysis; assay type: functional, cell-based; how it was run: as §2
[27] = Downregulation of P70S6K protein expression in human NALM6 cells at EC50 measured after 24 hrs by immunoblot analysis; assay type: functional, cell-based; conditions: NALM-6; how it was run: as §2
NALM-6 [28] = experiment: Inhibition of P70S6K in human NALM6 cells assessed as decrease in C-MYC expression at 2 to 20 umol/L by immunoblot analysis; assay type: cell-based; conditions: TDE = time-dependent effect; how it was run: as §2
Jurkat [29] = experiment: Inhibition of P70S6K in human Jurkat cells assessed as inhibition of phosphorylated P70S6K expression up to 20 umol/L measured after 24 hrs by immunoblot analysis; assay type: cell-based; how it was run: as §2
Jurkat [30] = experiment: Inhibition of P70S6K in human Jurkat cells assessed as decrease in c-MYC expression at EC50 up to 24 hrs by immunoblot analysis; assay type: cell-based; how it was run: as §2
[31] = Cytotoxicity against B lymphocytes in human PBMC population assessed as reduction in viable cells measured after 24 hrs by Hoechst-33258 staining-based FACS analysis; assay type: toxicity, cell-based, B-cell
How it was run: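 PBMC were isolated from blood on a Ficoll-Paque gradient and seeded at 1 × 10^5 cells/well in 400 μL RPMI1640. Cells were exposed to a range of compound concentrations for 24 h. Viable CD3+, CD14+ and CD20+ populations were measured as Hoechst 33258-negative singlets by flow cytometry. EC50 was obtained by five-parameter nonlinear regression.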

With `CCCCCC(=O)C1=C(O)C(=O)c2c(O)c(O)cc(O)c2C1=O` the Activity (NALM-6 [1]) was “Active”, the Activity (REH [2]) was “Active” and the Activity (Jurkat [3]) was “Active”. It also gave an EC50 [4] of 16.7 µM, an Activity (NALM-6 [5]) of 1.75 and an Activity (NALM-6 [6]) of 95.8%. It also gave an Activity (NALM-6 [7]) of 95.2%, an Activity (NALM-6 [8]) of 97.7% and an Activity (NALM-6 [9]) of 96.7%. For the same molecule, the Activity (NALM-6 [10]) was 50.1%, the Activity (REH [11]) was 74.9% and the Activity (REH [12]) was 40.2%. For the same molecule, the Activity (REH [13]) was 6.9%, the Activity (REH [14]) was 4.17% and the Activity (Jurkat [15]) was “Active”. The Activity (REH [16]) was “Active”, the inhibition [17] was “Active” and the inhibition [18] was “Active”. For the same molecule, the inhibition [19] was “Active”, the inhibition [20] was “Active” and the inhibition [21] was “Active”. For the same molecule, the inhibition (Jurkat [22]) was “Dose-dependent effect”, the inhibition (NALM-6 [23]) was “Dose-dependent effect” and the inhibition [24] was “Active”. For the same molecule, the inhibition (Jurkat [25]) was “Tde”, the Activity [26] was “Active” and the Activity [27] was “Active”. For the same molecule, the inhibition (NALM-6 [28]) was “Tde”, the inhibition (Jurkat [29]) was “Active” and the inhibition (Jurkat [30]) was “Active”. The EC50 at 24 h [31] was > 50 µM.

— ChEMBL document CHEMBL3868590, “Quambalarine B, a Secondary Metabolite from Quambalaria cyanescens with Potential Anticancer Properties” (J Nat Prod, 2016)
